Shown are actives, neighbours in structure and some others; about 4.5% of the full set was active somewhere.
CHO parental Ca: counter-screen for OX1R antagonists: effect in parental CHO cells; inhibition, % at 5.6 µM; parental CHO-K1, ATP-induced calcium, Fluo-8 fluorescence; hit rate 0.63% among 330,000;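 active = inhibition above that plate's mean sample inhibition plus 3 SD, cut at about 26% in these data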;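 also: 0% = ATP-challenged DMSO wells and 100% = DMSO wells without ATP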
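Test system: parental CHO cells; detection: calcium-sensitive Fluo-8 fluorescence; evaluation: percent inhibition of calcium signal; also added: ATP as calcium-mobilizing challenge; repeats: one well per compound; control set: ATP-challenged DMSO wells low, unchallenged DMSO wells high; compound: single nominal dose of 5.6 µM per compound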
GPR7 antag: blocks human GPR7 receptor signaling | AID 1861 | hit rate 1.1% among 290,000 | inhibition, % at 4.4 µM | GPR7-expressing cells, fluorescence antagonist assay | P48145; in the data active = inhibition above about 16%, passing the limit was not always enough;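 also: cells stimulated with the agonist NPW; 0% = agonist with vehicle and 100% = vehicle without agonist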
OX1R antag-1: antagonists of human orexin 1 receptor (OX1R). O43613. OX1R-expressing cells, FRET antagonist read-out. inhibition, % at 6.6 µM. hit rate 1.8% among 330,000. AID 485270; in the data active = inhibition mostly above about 38%, no sharp cut-off; inactive = mostly below about 40%;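 also: 0% = agonist challenge alone and 100% = reference antagonist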
Target sequence (O43613 whole entry, looked up): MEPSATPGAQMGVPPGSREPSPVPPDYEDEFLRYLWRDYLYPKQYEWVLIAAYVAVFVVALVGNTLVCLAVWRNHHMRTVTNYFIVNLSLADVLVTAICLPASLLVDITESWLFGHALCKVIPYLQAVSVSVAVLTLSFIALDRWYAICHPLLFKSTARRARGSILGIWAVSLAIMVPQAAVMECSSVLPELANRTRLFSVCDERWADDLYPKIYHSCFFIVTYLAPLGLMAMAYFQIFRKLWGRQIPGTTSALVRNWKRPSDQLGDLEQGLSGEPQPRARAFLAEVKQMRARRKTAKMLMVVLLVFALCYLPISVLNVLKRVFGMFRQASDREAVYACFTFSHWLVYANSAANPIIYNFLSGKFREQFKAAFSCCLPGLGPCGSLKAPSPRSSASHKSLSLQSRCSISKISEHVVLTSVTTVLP
TAAR1 ag: human TAAR1 agonism. Q96RJ0. CHO RD-HGA16 TAAR1, Fluo-8 calcium fluorescence; vehicle wells 0%, saturating PEA agonist 100%. activation, % at 3 µM. hit rate 0.99% among 360,000. AID 624467;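 active = activation above the mean activation of all test compounds in the run plus 3 SD, cut at about 38% in these data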
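System: CHO RD-HGA16 cells carrying human TAAR1 plus Gα16; Incubation: 17-24 h seeding, 75 min 37 °C dye, 30 min RT; Measured by: Fluo-8 fluorescence, 5 s baseline then 140 s kinetic read; Control set: DMSO and PEA EC100; Replication: single well for each compound.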
OX1R antag-2: antagonists of human orexin 1 receptor | AID 434989 | hit rate 0.43% among 330,000 | CHO/OX1R cells, Fluo-8 calcium fluorescence, orexin A | inhibition, % at 5 µM;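 active = inhibition above its plate's threshold, mean inhibition of all tested compounds on the plate plus 3 SD, cut at about 37% in these data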;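 also: 0% = orexin A challenge wells and 100% = SB-334867-A antagonist wells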
TAAR1 antag: human TAAR1 antagonism; Q96RJ0; CHO RD-HGA16 TAAR1, Fluo-8 calcium fluorescence, antagonist; inhibition, % at 3 µM; hit rate 1.5% among 360,000; AID 624466;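 active = inhibition above a per-plate cutoff, the mean inhibition of test compounds on that plate plus 3 SD, cut at about 49% in these data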;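 also: 0% = DMSO plus EC80 beta-PEA response and 100% = DMSO alone without agonist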
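Material: RD-HGA16 CHO cells with stable hTAAR1 and Gα16; Dosing: single nominal final test compound concentration of 3 µM; Schedule: seeding 17-24 h prior, 75-min 37 °C, 30-min RT dye loading; Detection: kinetic Fluo-8 calcium fluorescence measurement; Measure: % inhibition from peak post-agonist over basal fluorescence ratio; Benchmarks: vehicle and agonist controls.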
Numbers without * were called inactive; . = no result shown.

SMILES	CHO parental Ca	GPR7 antag	OX1R antag-1	TAAR1 ag	OX1R antag-2	TAAR1 antag
Cc1cn2c(N)c(/C=C3\C=Nc4ccccc43)c(=O)nc2s1	-9	9	45*	5	-11	-1
CCN=C1NC(c2ccc(C(F)(F)F)cc2)C(C(=O)OC)=C(C)N1Cc1ccccc1C(F)(F)F (centres undefined)	.	.	.	19	.	21
CN(Cc1ccc(Cl)cc1Cl)C(=O)c1cccc(S(=O)(=O)NCc2ccccc2)c1	.	.	.	2	.	25
O=C(Nc1cccnc1)c1cc(-c2ccc3c(c2)OCO3)on1	1	-7	10	5	12	-12
CCN1C(=O)[C@H]2[C@@H](c3ccc(C)cc3)N3C(=O)N(c4ccccc4)C(=O)[C@@]3(Cc3ccc(Cl)cc3)[C@H]2C1=O	-14	15	63*	.	-44	.
Cc1ccc(Sc2ncccc2[N+](=O)[O-])cc1	-11	-5	1	-4	-8	-11
Clc1cccc2c1Sc1ccccc1CC2N1CCNCC1 (centres undefined)	11	58*	9	21	10	23
COc1ccc(-c2nc(-c3ccc(NC(=O)c4ccncc4)cc3)no2)cc1OC	26	-9	60*	.	5	.
COC(=O)c1c(NC(=O)c2ccco2)sc(C)c1C	-27	-14	59*	4	-5	2
Cc1c(Br)ccc(NC(=O)Cn2nc(-c3cccs3)ccc2=O)c1C	-22	13	55*	-1	0	-7
Cc1cc(C)cc(OCC(O)CN2CCC(CN3C(=O)c4cccc5cccc(c45)C3=O)CC2)c1 (centres undefined)	17	.	18	39*	1	0
CCN(CC(=O)Nc1ccccc1C(F)(F)F)C(=O)CCc1nc2sc3c(c2c(=O)[nH]1)CCCC3	-13	.	42*	3	-7	-30
CCN(CC)C(=O)c1cccc(-c2csc(C(O)c3cccc(Cl)c3)n2)c1 (centres undefined)	.	.	.	3	.	57*
Cc1csc(=O)n1CC(=O)OCC(=O)NCc1ccc(F)cc1	4	.	8	6	-2	-21
Cc1ccc(-c2nn3c(C)nnc3s2)cc1NC(=O)c1cccs1	-18	3	12	0	-18	-4
CCc1ccccc1NC(=O)NC1CCCCCCC1	.	-3	.	-1	.	-37
COc1ccc(CNC(=O)c2cc3ccccc3oc2=O)cc1	-20	5	8	4	-22	8
O=C(CSc1nnc2ccc(-c3ccccn3)nn12)Nc1cccc(F)c1	.	.	.	4	.	-21
C[C@@H](C(=O)Nc1ccc2ccccc2c1)[C@H]1C[C@]1(C)[C@H](NC(=O)c1cnccn1)c1ccccc1	-28	0	69*	8	27	18
Cn1c2ccccc2c(=O)c2cc(C#Cc3ccc(N)cc3)ccc21	-17	7	58*	13	-31	49*
CCn1nnnc1NC(=O)c1cc(Cl)c(OC)c(Cl)c1	-14	-7	30	5	-9	-5
COc1ccc(Nc2ccc(OC)cc2)cc1	-9	-1	17	0	-13	5
Cc1c(O)c(S(=O)c2ccccc2)c(=O)n(-c2ccccc2)c1-c1ccccc1 (centres undefined)	-10	-8	20	0	-16	-20
COC(=O)C1=C(C)N(C)C(=NCc2ccc3c(c2)OCO3)NC1c1cccc(C(F)(F)F)c1 (centres undefined)	.	.	.	12	.	-12
Cc1c(NC(=O)[C@@H](NC(=O)c2ccc(Cl)c([N+](=O)[O-])c2)C(C)C)c(=O)n(-c2ccccc2)n1C	-22	.	12	-1	-15	-6
SMILES	CHO parental Ca	GPR7 antag	OX1R antag-1	TAAR1 ag	OX1R antag-2	TAAR1 antag
CCN(CC)c1nc(N2CCOCC2)nc2ccccc12	-13	1	6	-2	-21	-13
CCOC(=O)c1nc(C)n(-c2ccc(Cl)cc2)n1	-7	-2	4	4	-17	2
Cc1ccc(S(=O)(=O)Nc2ccc3c(c2)C(=O)N([C@H](C)CO)C[C@H](C)[C@@H](CN(C)Cc2ccccc2)O3)cc1	-17	.	-1	3	-13	-1
OC(c1cc(-c2ccc(Cl)cc2)nc2ccccc12)C1CCCCN1 (centres undefined)	17	63*	4	17	6	25
CN(C)c1ccc(/C=C/c2cccc[n+]2[O-])cc1	3	-8	28	1	0	-6
O=C1OC(c2ccccc2)(c2ccc3cc(O)ccc3c2)c2ccccc21 (centres undefined)	.	.	.	3	.	7

High-throughput results as filed in PubChem.
